Assay: Toxicity liver stage against HepG2, at 10uM
Format: cell-based
Design: test concentration 10 uM, cell line HepG2-A16-CD81EGFP
Conditions: human, HepG2-A16-CD81EGFP cells; read-out: INHIBITION
Outline: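 Uninfected HepG2-A16-CD81EGFP cells, 3 × 10^3 per well, 1536-well, plated on prespotted compound at 10 μM final, parasite-free screening media added to match infected plates; puromycin 10 μM positive, DMSO 0.5% negative; run in parallel with 48 h PbLuc assay at 37 °C, 5% CO2; viability by CellTiter-Glo luminescence, normalized to controls.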

Structure (SMILES) | cytotoxicity at 10 µM
CCOc1nc2cnccc2n(CC(=O)NCCc2ccccc2)c1=O | -6.29%
CSCC(C)(O)CNS(=O)(=O)Cc1ccc(F)cc1 (stereo not given) | -1.12%
Cc1c(C(=O)N2CCN(c3ncccn3)CC2)n(C)c2ccc(Cl)cc12 | 3.99%
CCCNC(=O)CSc1nnc2[nH]c(=O)cc(CC)n12 | -17.3%
Cn1c(C(F)(F)F)nn(CCNC(=O)NCc2ccccc2)c1=O | -27.3%
CCn1ncc(CN2CCN(C(=O)Cn3cc(Br)c(C)n3)CC2)c1C | 0.301%
NC(=O)CN1CCC(c2csc(Nc3cnccn3)n2)CC1 | -2.19%
Cc1cc(C)nc(Nc2nccnc2C2CCCN(CCO)C2)n1 (stereo not given) | -0.0399%
COc1ncc(CN2C[C@@H]3C[C@@H](O)CN3C[C@@H]2Cc2ccccc2)cn1 | -6.86%
CCC(=O)NC(Cc1cc(N(C)C)nc(C2CC2)n1)c1ccccc1 (stereo not given) | 0.301%
O[C@H]1CCN(CCCOc2ccccc2F)C[C@@]12CCCO2 | 1.14%
COCCc1ncc(CNC2(c3ccc(Cl)cc3Cl)CC2)cn1 | -15.8%
CN(C)C(=O)CN1CCCC1c1nc(N)ncc1-c1ccc(F)cc1 (stereo not given) | -8.94%
O=C(c1cccs1)N1CCc2c(nc(N3CCCC3)[nH]c2=O)C1 | -16.3%
Cc1nc(C2CCN(C(=O)c3ccn(C)n3)CC2)c2sccn12 | -4.66%
CN(C)S(=O)(=O)N1CCCC1c1cccc(-n2ccnc2)n1 (stereo not given) | -3.75%
Cc1ncsc1CN1CC[C@](C)(O)[C@@H](Oc2cccc(F)c2)C1 | -14.8%
O=S(=O)(Cc1ccccc1)CC(O)Cn1cccn1 (stereo not given) | 3.4%
Cc1ccc(O)c(CNc2cccc(CN3CCSCC3)c2)n1 | -7.94%
CCc1ccsc1C(=O)N(C)CCc1ccncc1 | -0.386%
COCc1nnc(-c2cccc(C(=O)N(C(C)C)C3CCC3)c2)o1 | 1.51%
CCC(C)C(=O)N(C)Cc1cc(F)ccc1N1CCC(OC)CC1 (stereo not given) | -5.41%

Structure (SMILES) | cytotoxicity at 10 µM
O=C1CCN(C(=O)C2(c3ccc(Br)cc3)CC2)CCN1 | 1.56%
COc1ccccc1C(CNC(=O)NCc1cc[nH]n1)N1CCCC1 (stereo not given) | -0.634%
CSC(C)(C)CNC(=O)NC1CCN(CC(F)F)CC1 | -5.12%
CCc1nnc(CN2CCC(c3nc4cc(Cl)ccc4o3)CC2)o1 | -0.956%
CC(CNC(=O)c1cc(Cl)ccc1F)N1CCCC1 (stereo not given) | -4.43%
O=C(NCCc1nnc2n1CCC2)NCC1(c2ccccc2F)CC1 | 0.833%
COc1ccc(CNC(=O)NC2CCN(C)CC2)c(C(F)(F)F)c1 | -12.2%
CN1CCC(C)(CNC(=O)c2ccc(SCc3cccnc3)cc2)CC1 | 12.4%
COc1cccc(F)c1C(C)NC(=O)NCc1ccnc(C)n1 (stereo not given) | -10.9%
CN(c1ccc(C#N)cn1)C1CCCN(Cc2noc(C3CC3)n2)C1 (stereo not given) | -17.2%
CCc1nn(C)c2[nH]nc(NC(=O)c3ccccc3COC)c12 | 6.16%
O=C(Nc1ccc(F)cc1)N(CCC(F)(F)F)C[C@H](O)CO | -7.8%
CC(C)CSCCCNC(=O)C1CCOC1 (stereo not given) | -5.81%
O=C(Nc1nc2c(s1)CCC2)c1cccnc1N1CCOCC1 | 8.5%
CCc1ncnc2c1CCN(S(=O)(=O)CC)CC2 | -105%
Cn1cccc1C(=O)NCc1cn2c(n1)CN(S(=O)(=O)C1CC1)CC2 | -114%
CC(=O)N1CCC(n2nccc2-c2cnc(N3CCCC3)nc2)CC1 | -0.00173%
C[C@@H]1CN(c2nc3c(cc2C(N)=O)CCC3)C[C@@]1(O)C1CCC1 | -3.98%
CO[C@H]1C[C@@H](O)C12CCN(CCCOc1ccc(C(N)=O)cc1)CC2 | -5.66%
CC1=C(CCN2C[C@H](O)[C@@H](N3CCOCC3)C2)C(C)(C)CCC1 | -0.128%
CC(C)=CCN1CCN(C(=O)CSc2ccccn2)[C@H]2CS(=O)(=O)C[C@H]21 | 4.97%
CNc1ccc(C)cc1C(=O)N1CCCC2(CCNC2)C1 (stereo not given) | -6.63%

Structure (SMILES) | cytotoxicity at 10 µM
C[C@@H]1CN(C(=O)CCCn2nnc(-c3ccc(F)cc3)n2)C[C@]1(C)O | 14.2%
O=C(NCC(F)(F)F)C(c1cccnc1)N1CCCC1 (stereo not given) | 2.26%
Cc1cc(C)n(C2CN(c3nc(N)nc4c3CCCC4)C2)n1 | -44.4%
CCCn1ccnc1-c1nccn1CCN(C)C | -1.04%
Cn1ccnc1-c1ccc(NCCC2COc3ccccc3O2)nn1 (stereo not given) | 9.56%
CCC(C)Nc1ccc(-c2nc(-c3cccc(OC)c3OC)no2)cn1 (stereo not given) | 24.8%
N#Cc1c(N)nc2c(c1-c1c[nH]nc1C1CCCCC1)CNCC2 | 0.787%
CC(C)CCn1cc(C(C(=O)O)N2CCCN(C3CCCC3)CC2)cn1 (stereo not given) | -5.84%
CNS(=O)(=O)c1ccc(CN2CCCN(CC(C)C)CC2)cc1 | 4.03%
COCCCN1CC2(CCC1=O)CCN(Cc1cc(C)no1)CC2 | 4.08%
Cc1c(C(=O)N2CCC3(CCC(=O)N(CCN(C)C)C3)CC2)ccn1C | -4.06%
CS(=O)(=O)c1ccc(CN2CCCCC2c2cccc(F)c2)cc1 (stereo not given) | -17.4%
Cn1cc(CN2CCC(CCC(=O)Nc3ccccc3Cl)CC2)cn1 | -2.98%
Cc1nccn1CCC1CCN(C(=O)C2CC3(CCNCC3)CN2)CC1 (stereo not given) | -1.64%
O=C(O)C1(Oc2ccc3ccccc3c2)CCN(c2ccncc2)CC1 | 0.542%
COCC(=O)N1CCc2cccc(S(=O)(=O)N3CCOCC3)c2C1 | -5.42%
Cc1cc(-c2cc(-c3cc(CC(=O)O)cs3)nc(N)c2C#N)oc1C | -6.25%
O=C(c1cncc(NCC2COc3ccccc3C2)n1)N1CCCC1 (stereo not given) | -6.53%
Cc1cccc2[nH]c(C3CCN(C(=O)c4cccnn4)CC3)nc12 | 11.2%
COC1CCCN(C2CCN(c3cccc(-c4csc(C)n4)c3)CC2)C1 (stereo not given) | 0.929%
CC(=O)NCC(=O)N1Cc2c(-c3cccc(C)c3)nc(N)nc2C1C (stereo not given) | 7.66%
Cc1c(Cn2c(=O)cnc3ccccc32)cnn1C | -0.473%

Structure (SMILES) | cytotoxicity at 10 µM
Nc1cc(O)nc(CCNC(=O)CC[C@@H]2CCCN3CCCC[C@H]23)n1 | -1.89%
CSc1nccc(-c2cccc(-c3ccn(CC4COCCO4)n3)c2)n1 (stereo not given) | -7.92%
c1cc(C2CCN(c3ncnc4c3CCNCC4)CC2)ccn1 | 8.33%
COC(=O)N1CCN(Cc2ccccc2Cl)CC1 | -0.227%
CCCC1(CO)CCCN(C(=O)CCCn2nc(C)cc2C)C1 (stereo not given) | -9.53%
CC(C)(C)OC(=O)NC1CCCN(Cc2cccc(O)c2)C1 (stereo not given) | -45.3%
COCCN(Cc1cnn(C)c1)CC1CCN(C(C)C)CC1 | -9%
CN(Cc1cc[nH]n1)C(=O)c1cccc(CCC(C)(C)O)c1 | -0.0174%
COCC(O)CNC(=O)c1coc(COc2ccc3sc(C)nc3c2)n1 (stereo not given) | 10.8%
Cn1c(=O)c2cc(C(=O)NCCOc3ccccc3)ccc2n(C)c1=O | -4.69%
Cc1cc(Br)c(O)c(-c2nc(N3CCOCC3)sc2C)c1 | 74.4%
Cc1ccc(=O)n(CC2(O)CCN(Cc3ccsc3)CC2)n1 | 0.642%
O=C(CN1CCOC(Cn2cncn2)C1)NCc1cccs1 (stereo not given) | -10.2%
c1ccc(-c2nnc3n2CCN(Cc2ccc4c(c2)OCCO4)C3)cc1 | 7.66%
O=C(CCCN1CCOC1=O)Nc1cnn(-c2ccccc2Cl)c1 | -4.56%
O=C(CCc1cccc(Cl)c1Cl)N1CCOCC1c1ncon1 (stereo not given) | -2.33%
CC(C)c1ncc2c(n1)CN(Cc1nc(-c3cccnc3)no1)CC2 | -18.7%
COCCOc1cccc(C(=O)N2CCCC(n3ccnc3)C2)c1 (stereo not given) | -17.1%
CC(C)n1cc(CN2CCCN(C(=O)CN3CCCC3=O)CC2)cn1 | -27.5%
Cc1cnn(CC(=O)N2CCCN(Cc3cnn(C(C)C)c3)CC2)c1 | -12.3%
CC(NC(=O)CCCc1nc(C(C)(C)C)no1)c1ccccn1 (stereo not given) | -5.81%
CCOc1ccccc1OC1CCN(C(=O)c2c[nH]nn2)CC1 | -2.48%

Structure (SMILES) | cytotoxicity at 10 µM
COc1ccc2c(c1)CCN2Cc1nc2c(cnn2C)c(=O)[nH]1 | -10.3%
CN(Cc1ccsc1)C(=O)Nc1ccc(N(C)C)nc1 | -3.08%
CCCc1n[nH]c(C2CN(C(=O)c3cc4c(s3)CCC4)CCO2)n1 (stereo not given) | -10.1%
CN1CCOC(CNCc2coc(-c3ccc(Cl)cc3)n2)C1 (stereo not given) | -9.99%
NC(=O)CN1CCCN(C(=O)Cc2cccc(C(F)(F)F)c2)CC1 | -3.05%
CNc1snc(C)c1C(=O)N1CCCC(n2ccnc2)C1 (stereo not given) | -13.8%
CC(C)c1nc(C2CCCN2Cc2cc(=O)n(C)c(=O)n2C)no1 (stereo not given) | -10.7%
c1nc(N2CCOC(Cn3cncn3)C2)c2cc[nH]c2n1 (stereo not given) | -7.97%
COc1cccc(S(=O)(=O)NC(=O)COC2CCCC2)c1 | -7.1%
CCc1nc(C2CCCN2CC(=O)Nc2nncs2)no1 (stereo not given) | -9.47%
Cn1ccnc1CN1CCN(Cc2ccccc2C#N)CC1 | -3.83%
Cc1cnn(CC2CCCN2C(=O)c2ccc(C(N)=O)cn2)c1 (stereo not given) | -4.64%
O=C(Cn1cnc(NC(=O)CC2CCCC2)n1)NCc1ccccc1 | -4.1%
Cc1noc2ncc(C(=O)N3CCCC3c3ccncc3)cc12 (stereo not given) | -5.66%
Cc1cc(NC(=O)NCC(C)N2CCc3ccccc32)no1 (stereo not given) | -6.34%
CN(C)C(=O)[C@H]1C[C@@H]2CCN(Cc3ccoc3)C[C@@H]2O1 | -99.7%
CCCN1CC[C@@H]2[C@@H](CO[C@H]2CNC(=O)c2nccn2C)C1 | -111%
COc1c(CNCCNC(=O)c2cccc(C)c2)c(C)nn1C | -6.64%
CCc1ccc(CN2CCC3(CC2)CNC(=O)CO3)o1 | -16.5%
c1ccc(CCNc2cccc(C3CCCNC3)n2)cc1 (stereo not given) | -3.18%
Nc1cnn(CC(=O)N2CCCCC2)c1 | -3.15%
O=c1cc(CN2C[C@@H]3CC[C@H]2CN(Cc2ccccc2)C3)[nH]c(=O)[nH]1 | 8.89%

From ChEMBL document CHEMBL4513216, “Probing the Open Global Health Chemical Diversity Library for Multistage-Active Starting Points for Next-Generation Antimalarials” (ACS Infect Dis, 2020)
